From the RNAGym collection of RNA variant scans (doi:10.1126/science.aae0568)
This sample holds only a part of the variants without activity.

B1: tRNA (parent)
chain: GUUCCGUUGGCGUAAUGGUAACGCGUCUCCCUCCUAAGGAGAAGACUGCGGGUUCGAGUCCCGUACGGAACG

Variants of: B1
Experiment: yeast fitness relative to wild type (ratio to wild type); higher = fitter; tRNA-Arg(CCU), competitive growth, 37 C, YPD
Outline: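 Amplicons of the tRNA-Arg(CCU) gene were sequenced, 100-nucleotide paired-end, from the start population and from each end population of a pooled yeast competition. The competition, in six parallel replicates, lasted 24 hours in YPD at 37°C. Fitness relative to wild type was calculated from changes in genotype frequencies. Genotypes had to have ≥ 100 starting reads, and estimates < 0.5 were set to 0.5.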

Variant	yeast fitness
G18A G44A	0.637
G18A G44C	0.767
G18C G23A C61U	≤ 0.5
G18C G23A C61A	≤ 0.5
U19A U47A C61A	0.549
G18C C24G A36C G38C U54C G58C	≤ 0.5
G18C G38A A43U A45G A57G U59C	≤ 0.5
G18C C29U	0.546
G18A G44C A65U	0.537
U19C A36U A70U	≤ 0.5
G18C C22G C31U U59A G63A	≤ 0.5
U19A C24U A69U	0.746
U19A C31G A65U	0.582
U19C A37G C49U	0.566
G18C U26G C55G	≤ 0.5
G18A G51C	≤ 0.5
G18A G25C A43U U59A G63A	≤ 0.5
U19A U28A U53G	≤ 0.5
G18C U19G C27U A43U A65U	≤ 0.5
G18A U59G	0.776
U19A C30G	0.671

Variant	yeast fitness
G18A U19A A70U	0.657
G18C U47A A70U	≤ 0.5
G18C A70C	0.687
G18A C60A G67A	≤ 0.5
U19C A20C C33U U35A G58A	≤ 0.5
G18C U28C	0.663
U19A C27U G44A	0.781
U19A C24G G25A C46G G52A A65C	≤ 0.5
G18A U53A U54G	≤ 0.5
G18U U26A C49U G50C	≤ 0.5
G18C C31A A43G G58C A65G	≤ 0.5
G18A G68C A69U	≤ 0.5
U19C A21U A40U	0.641
G18C A36U C55U U59A	≤ 0.5
G18C A36C	≤ 0.5
G18C G52A A57U A65C	≤ 0.5
U19C A21U C22A C49U	0.536
G18C C34G G58C	≤ 0.5
U19A A36U G50U C61U	≤ 0.5
G18C C34G G39C	≤ 0.5
G18C C60U G67A	≤ 0.5

Variant	yeast fitness
G18A U19C C27G C61A U64G C66U	≤ 0.5
U19A C34G A43C C49U	≤ 0.5
U19A C27G A65U	≤ 0.5
G18C G23C G48A	≤ 0.5
U19A G38C C60A	≤ 0.5
G18C G23A C24U C61U	≤ 0.5
G18C A20G C29A C49U A69U	≤ 0.5
G18A C55U	0.554
G18A G44A A57G	≤ 0.5
G18C C29U A70C	≤ 0.5
G18C U53C C61U	≤ 0.5
U19A C24U G38A U54C C62U C66A	≤ 0.5
G18C G25C C33U C61U	≤ 0.5
G18A U26A C27U C49U G58A	≤ 0.5
U19A U26A C29A C46G U54A	0.603
G18C A57G	0.715
G18C C29G A36C G44C G50A C66A	≤ 0.5
U19A G58A A69U	1.2
U19A A37U	0.747
U19A A37C	0.778
U19A C24G C61U	≤ 0.5

Variant	yeast fitness
G18C G39C G50A	≤ 0.5
U19A C27U A45U C62A	≤ 0.5
U19A C22G G23C C30G C34A C55U	≤ 0.5
U19A C62U	0.931
U19C A20C C33U U35A C49A A69U	≤ 0.5
G18C G23C G39A	≤ 0.5
G18A G25C C30G G41U C55G	≤ 0.5
U19A A37C C49G	0.501
U19A A21C G25C C31G C33U G67A	≤ 0.5
U19C A20C	0.805
U19A G41C A70U	≤ 0.5
U19C A42U	1.12
G18A C62A	0.513
U19C A20C A43G C46A C55U A57U C61U	0.592
U19A C31G G38C A40C G56A	0.569
G18C C27U G38A G39C U64C	≤ 0.5
G18A G51A A57U	0.536
G18C C30U A45U	0.549
G18C G23A G25A C49U C60G	≤ 0.5
U19A C22G G23C C30G C34A	0.519
U19A C66U	0.996
